# MC4R antagonist: MC4R antagonists of cAMP signaling, primary screen, cell-based, TR-FRET, antagonist arm of biased-ligand search. Melanocortin receptor 4 (Homo sapiens), P32245. MC4R-expressing cells, MTII-stimulated cAMP, LANCE TR-FRET. inhibition, % at 6.5 µM. actives 0.48% (n = 360,000);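 active = inhibition above its plate's cutoff, the mean of tested wells on that plate plus 3 SD, cut at about 29% in these data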;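 also: 0% = Melanotan II alone and 100% = Melanotan II plus saturating MCL0020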
# Target sequence (P32245 whole entry, looked up): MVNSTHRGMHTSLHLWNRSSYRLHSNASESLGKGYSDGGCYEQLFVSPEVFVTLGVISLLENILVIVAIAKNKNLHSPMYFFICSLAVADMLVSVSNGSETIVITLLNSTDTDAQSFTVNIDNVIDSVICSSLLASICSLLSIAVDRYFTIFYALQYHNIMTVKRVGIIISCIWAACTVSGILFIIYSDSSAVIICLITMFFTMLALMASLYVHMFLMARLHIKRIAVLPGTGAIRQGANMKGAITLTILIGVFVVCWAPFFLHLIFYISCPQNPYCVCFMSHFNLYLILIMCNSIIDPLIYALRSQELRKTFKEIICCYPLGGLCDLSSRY
#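 Test system: U2OS cells stably expressing human melanocortin 4 receptor (MC4R); also added: Melanotan II challenge; compound: 6.5 µM single dose; timing: 30-min compound preincubation, 1-h Melanotan II challenge, 1-h detection, room temperature; signal: Eu-cAMP/anti-cAMP TR-FRET, emission 671 nm; repeats: one well per compound, no replicates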
# EBI2 block: EBI2 receptor antagonists, beta-arrestin recruitment, primary screen, cell-based, luminescence, 7a,25-OHC stimulation, uHTS | AID 651636, 2012 | actives 0.81% (n = 360,000) | 7a,25-OHC stimulated | inhibition, % at 5 µM | G-protein coupled receptor 183 (Homo sapiens), P32249; in the data active = inhibition above about 38%;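 also: enzyme fragment complementation signal reports receptor beta-arrestin coupling in cells; 0% = agonist plus DMSO wells and 100% = wells without agonist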
# Target sequence (P32249 whole entry, looked up, the tested form may be a part): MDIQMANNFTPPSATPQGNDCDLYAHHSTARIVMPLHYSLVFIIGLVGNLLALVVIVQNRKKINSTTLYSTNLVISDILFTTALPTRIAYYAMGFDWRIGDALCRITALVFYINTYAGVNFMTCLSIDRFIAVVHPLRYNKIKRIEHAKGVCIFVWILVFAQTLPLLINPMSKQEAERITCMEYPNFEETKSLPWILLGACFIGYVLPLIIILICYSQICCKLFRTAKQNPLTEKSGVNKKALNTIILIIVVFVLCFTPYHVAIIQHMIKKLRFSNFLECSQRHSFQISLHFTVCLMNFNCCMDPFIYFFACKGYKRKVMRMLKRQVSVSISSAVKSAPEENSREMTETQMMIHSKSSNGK
# HTR2A ag: mouse Htr2a agonists via beta-arrestin recruitment, primary screen, cell-based, luminescence; CHO-K1 mHTR2A beta-arrestin complementation; percent of 30 µM serotonin response; actives 0.66% (n = 360,000); activation, % at 7.6 µM; 5-hydroxytryptamine receptor 2A (Mus musculus), P35363;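 active = activation above a run cutoff, the mean activation of all tested compounds plus 3 SD, cut at about 14% in these data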;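 also: 0% = plate median of compound wells and 100% = 30 µM serotonin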
# MC4R barr agon: MC4R agonists recruiting beta-arrestin, primary screen, cell-based, luminescence, agonist arm of biased-ligand search; U2OS MC4R beta-arrestin complementation; percent of melanotan II response, DMSO zero; actives 0.98% (n = 360,000); activation, % at 8.9 µM;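 active = activation above a per-plate cutoff, the mean activation of sample wells on that plate plus 3 SD, cut at about 8% in these data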
# U2OS cAMP counter: nonselective cAMP signaling inhibitors, parental cells, counter-screen for MC4R biased antagonist project, cell-based, TR-FRET, U2OS, forskolin, triplicate; shares compounds with MC4R antagonist; LANCE TR-FRET; inhibition, % at 6.5 µM; actives 26% (n = 1,600);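 active = mean inhibition over triplicates above the low-control well mean plus 3 SD, set per campaign, cut at about 13% in these data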;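 also: signal is single emission at 671 nm which falls as cellular cAMP rises; 0% = forskolin-stimulated wells and 100% = buffer without forskolin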
# MC4R cAMP antag: MC4R cAMP antagonists, retest, confirmation, cell-based, TR-FRET | inhibition, % at 6.5 µM | AID 602195, 2012 | actives 27% (n = 1,600) | MC4R-expressing cells, MTII-stimulated cAMP | shares compounds with MC4R antagonist; in the data active = inhibition above about 29%;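 also: 0% = agonist stimulated wells alone and 100% = agonist stimulated wells plus saturating reference antagonist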
# * = called active by the depositor; / = no result given. Sampled rows, rich in hits. Any-hit rate of the full collection: about 2.8%.
SMILES,MC4R antagonist,EBI2 block,HTR2A ag,MC4R barr agon,U2OS cAMP counter,MC4R cAMP antag
O=C1OCCC1Sc1nc2ccccc2n1Cc1ccccc1 (stereo not given),30.0*,-6.6,-2.2,-1.9,10.0,36.9*
O=S(=O)(NCC1CCCO1)c1cnc(Cl)c(Br)c1 (stereo not given),28.5*,-7.5,4.3,-2.6,19.0*,43.3*
O=C(COC(=O)CNS(=O)(=O)c1cccc(Br)c1)Nc1ccccc1Sc1ccccc1,29.2*,-3.9,-2.7,5.1,6.3,18.3
CCOC(=O)[C@]12CCCC=C1N(Cc1ccc(Cl)cc1Cl)C(=O)[C@H](CC(=O)NCCC(C)C)C2,/,14.2,-6.2,/,/,/
COC(=O)CSc1[nH]c2ccc(F)cc2c1[N+](=O)[O-],34.3*,-2.7,-2.5,-2.7,3.7,28.2
CC1=C(C)/C(=N\OS(=O)(=O)c2ccc(C)cc2)C=CC1=O,16.5,6.8,0.0,1.1,/,/
CCN(CC(=O)Nc1c(F)cccc1F)C(=O)CCN1C(=O)c2cccc([N+](=O)[O-])c2C1=O,36.5*,-4.5,-1.6,-1.8,15.5*,49.4*
CCc1ccc(CN2CCN(c3ncccn3)CC2)cc1,-11.4,-2.7,8.3,-1.3,/,/
O=C1N(Cc2ccccc2)c2ccc(Br)cc2[C@]12C[C@H](O)CO2,/,-1.0,0.6,/,/,/
O=C(CNC(=O)c1ccccc1)OCc1nc2ccccc2s1,37.3*,-9.5,5.2,-3.8,16.6*,15.5
NS(=O)(=O)c1ccc(NC(=S)N2CCN(Cc3ccc(Cl)c(Cl)c3)CC2)cc1,1.6,1.1,-9.2,-1.3,/,/
C/C=C(\C)CN1CCN(c2ccccc2)CC1,9.0,-5.3,13.9,-2.1,/,/
O=C(NC1CCN(Cc2ccccc2)CC1)c1[nH]c(C(F)(F)F)nc1-c1ccccc1,/,-7.5,-5.0,/,/,/
Cc1cc(C(=O)COc2cc(F)ccc2[N+](=O)[O-])c(C)n1C1CC1,28.9*,2.3,-0.5,-1.1,18.9*,47.6*
CCOC(=O)Cn1c(=O)c(-c2ccccc2NCc2ccccc2)nc2ccccc21,9.0,8.6,0.6,2.6,/,/
O=C1ON=C(c2cccc([N+](=O)[O-])c2)/C1=C/c1ccc(O)cc1,37.6*,-8.4,2.9,1.2,3.6,7.9
N#Cc1ccc(C(=O)N2CCC3CC2c2cc(N4CCCCC4)ccc23)cc1 (stereo not given),13.3,-5.8,1.6,0.0,/,/
O=C(CCC(=O)c1ccc(F)cc1)OC1CCOC1=O (stereo not given),32.6*,0.4,2.8,-0.3,21.5*,37.1*
O=C(Nc1ccc(F)cc1)C(c1cccc(F)c1)N1CCN(Cc2c(F)cccc2Cl)CC1 (stereo not given),/,7.2,-3.5,/,/,/
CC(=O)n1cc([C@@H]2C=C(C(=O)NCc3ccccc3)O[C@H](OCc3ccc(CO)cc3)C2)c2ccccc21,35.5*,24.7,-1.8,-0.7,-2.0,5.9
CC1CN(S(=O)(=O)c2ccc(C(=O)N3c4ccccc4CC3C)cc2)CC(C)O1 (stereo not given),28.6*,-1.3,7.1,-0.6,-1.5,-18.1
COC(=O)C(Cc1ccccc1)NC(=O)CC(C)CC(=O)Nc1ccc(OC)cc1OC (stereo not given),34.7*,-0.6,-2.1,-0.5,8.7,8.8
Cn1cc(CN2CCC(C(=O)Nc3ccc(Oc4ccccc4F)cc3)CC2)cn1,-3.6,-15.7,-2.8,-1.5,/,/
FC(F)Oc1ccccc1NC(=S)NCCc1ccccc1,31.7*,-18.4,0.1,-0.5,-1.1,-6.0
O=C(CN1CCN(Cc2ccccc2F)C1=O)NC1CCCC1,28.8*,1.1,1.9,0.4,-1.1,-4.9
SMILES,MC4R antagonist,EBI2 block,HTR2A ag,MC4R barr agon,U2OS cAMP counter,MC4R cAMP antag
Cc1cc(C(=O)NCC(c2ccco2)N2CCCC2)c2ccccc2n1 (stereo not given),10.3,-14.8,1.6,-1.4,/,/
COC(=O)COc1cccc(NS(=O)(=O)c2cccc([N+](=O)[O-])c2)c1,1.1,7.5,5.7,-0.4,/,/
Nc1cc(=O)[nH]c(SCC(=O)Nc2cc(Cl)cc(Cl)c2)n1,-2.1,11.3,1.8,-0.8,/,/
O=C(/C=C/c1ccc(Cl)c([N+](=O)[O-])c1)Nc1cccc(NC(=O)c2ccco2)c1,45.0*,-23.3,11.2,-0.6,52.7*,57.4*
Cc1ccc(F)c(NC(=O)c2cncn2-c2ccccc2)c1,30.1*,-9.1,-0.5,-1.4,-0.2,-8.9
CCOc1ccc(-c2nnc3ccc(SCC(=O)N4CCN(c5ccccc5)CC4)nn23)cc1,31.8*,-7.3,0.7,0.3,2.9,4.3
CC1=CN2C(=N)/C(=C/c3cn(CCCOc4ccccc4C)c4ccccc34)C(=O)N=C2S1,2.4,-6.4,1.4,-1.8,/,/
COc1ccc(-n2c(CN3CCN(c4ccccn4)CC3)nc3ccc([N+](=O)[O-])cc3c2=O)c(OC)c1,38.1*,-4.4,2.5,-1.3,0.8,7.2
Cc1ccc(C(=O)Nc2nnc([C@H]3C[C@H](O)[C@@H](CO)O3)s2)cc1,13.5,9.1,4.7,-1.2,/,/
COc1ccc(C(=O)/C=C/C(=O)N(CC(=O)NC2CCCCC2)Cc2ccccc2OC)c(O)c1,48.2*,28.9,0.8,-5.7,6.7,14.2
CCOC(=O)CCC(=O)Nc1ccc(S(=O)(=O)N2CCCC2)cc1,5.1,-10.1,-1.8,-0.1,/,/
O=C(OC1CCOC1=O)c1cc(-c2ccccc2)nc2ccccc12 (stereo not given),23.2,-4.5,-2.6,-1.1,/,/
CCN(CCn1cccn1)C(=O)CCc1nnc(CCCc2ccccc2)o1,4.7,-6.0,-2.8,-1.4,/,/
C[C@H]1Cn2cnc(C(=O)Nc3ccccc3)c2C(=O)N1,31.0*,-11.4,-6.5,-0.7,-1.1,-0.8
CNc1ncnc2c1ncn2[C@H]1CN(CCN2CCOCC2)C[C@@H](CO)O1,14.6,-13.8,4.5,-0.6,/,/
COC(=O)C1CCN(C(=O)COC(=O)CNC(=O)c2ccc(Cl)cc2Cl)CC1,34.4*,-5.8,4.6,0.6,14.1*,24.7
Cc1cc(=O)oc2cc(OCC3CC(c4ccc(Cl)cc4)=NO3)ccc12 (stereo not given),11.7,-3.7,3.0,-0.2,/,/
C=C(C)CN(CC)C(=O)CCc1nnc(CCCc2ccccc2)o1,30.6*,-20.2,1.1,-1.2,-2.0,-11.1
Cc1ccc(Sc2cnc(N)nc2C)cc1,36.7*,11.5,-0.1,4.2,-2.4,-6.9
Cc1ccccc1C(=O)NNC(=O)CCc1ccccc1,32.1*,-0.4,4.3,2.5,-2.2,-2.9
COc1ccc(NC(=O)/C(Cl)=C(/Cl)S(=O)Cc2ccc(Cl)cc2)cn1 (stereo not given),76.4*,71.4*,-9.6,-7.1,10.5,53.5*
